Assays:
Assay in all cases: MIC by microbroth dilution
Details in all cases: 24 h, 37 °C
[1] = tested on: E. faecalis 29212; type: cell-based, Enterococcus faecalis
[2] = tested on: E. coli 25922; type: cell-based, Escherichia coli
[3] = tested on: S. epidermidis 12384; type: cell-based, Staphylococcus epidermidis
Outline: (§1)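 CLSI microbroth dilution in Mueller-Hinton broth. Strains were grown at 37 °C with shaking to log phase, pelleted, and resuspended in 0.85% saline to OD625 0.1. Final inoculum 5 × 10^5 CFU/mL in 96-well plates, tested in triplicate, incubated 24 h at 37 °C. Growth was read as OD at 625 nm.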

[4] = tested on: P. aeruginosa 27853; type: cell-based, Pseudomonas aeruginosa
[5] = tested on: S. aureus 33591; type: cell-based, Staphylococcus aureus
[6] = tested on: A. baumanni 19606; type: cell-based, Acinetobacter baumanni
Outline: as §1

[7] = tested on: E. coli K12; type: cell-based, Escherichia coli
[8] = tested on: S. flexneri 2457NR517; type: cell-based, Shigella flexneri
[9] = tested on: E. cloacae 13047; type: cell-based, Enterobacter cloacae
Outline: as §1

[10] = tested on: MRSA 33591; type: cell-based, Staphylococcus aureus
Outline: as §1

[11] = tested on: MRSA A960649; type: cell-based, Staphylococcus aureus
Outline: as §1

[12] = tested on: K. pneumoniae NR15410; type: cell-based, Klebsiella pneumoniae
Outline: as §1

[13] = tested on: E. faecium BM4105RF; type: cell-based, Enterococcus faecium
[14] = tested on: C. freundii 4747CFAA; type: cell-based, Citrobacter freundii
Outline: as §1

[15] = tested on: S. aureus 29213; type: cell-based, Staphylococcus aureus

With “6-(4-Methylpiperazin-1-yl)-2-(4-(2-(4-(oct-7-ynyl)-1H-1,2,3-triazol-1-yl)ethoxy)phenyl)-1H-benzo[d]imidazole [Compound 22]” the “MIC E. faecalis 29212” value [1] was 16 to 32 µg/mL, the “MIC E. coli 25922” value [2] was 16 µg/mL and the “MIC S. epidermidis 12384” value [3] was over 32 µg/mL. For the same substance, the “MIC P. aeruginosa 27853” value [4] was 16 µg/mL, the “MIC S. aureus 33591” value [5] was 16 to 32 µg/mL and the “MIC A. baumanni 19606” value [6] was over 32 µg/mL. For the same substance, the “MIC E. coli K12” value [7] was 16 µg/mL, the “MIC S. flexneri 2457NR517” value [8] was over 32 µg/mL and the “MIC E. cloacae 13047” value [9] was over 32 µg/mL. For the same substance, the “MIC MRSA 33591” value [10] was over 32 µg/mL, the “MIC MRSA A960649” value [11] was over 32 µg/mL and the “MIC K. pneumoniae NR15410” value [12] was over 32 µg/mL. The “MIC E. faecium BM4105RF” value [13] was over 32 µg/mL, the “MIC C. freundii 4747CFAA” value [14] was over 32 µg/mL and the “MIC S. aureus 29213” value [15] was 16 to 32 µg/mL.

From PMC12125705 (Journal of medicinal chemistry, 2017)
